Screens: PubChem BioAssay, Broad Institute
In the library only some 2.9% were active in any assay of this set; here they are far more common.
ERAP1 HTS inh: blocks human ERAP1 aminopeptidase activity; 0.15% of 340,000 active; inhibition, % at 10.7 µM; recombinant ERAP1, Leu-AMC fluorescence, 60 min; AID 652197; Q9NZ08;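 active = mean replicate inhibition of at least 30%, or all replicates individually reaching that 30% level; inactive = mean below 30% and not every replicate reaching it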;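 also: 0% = neutral control wells and 100% = L-leucinethiol positive control wells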
DENV2 CPE: protects cells from dengue virus 2 cytopathic effect; CPE inhibition, % at 9.99 µM; DENV2-infected cells, cytopathic effect rescue, plate reader; 1.7% of 350,000 active; in the data active = CPE inhibition above about 20%, passing the limit was not always enough; inconclusive = no clear call, values can overlap the other calls; tested in BHK-21 cells;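 also: 0% = median of neutral control wells and 100% = median of positive control wells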
CAL PDZ FP-1: CAL PDZ (human) peptide binding inhibition; inhibition, % at 24.9 µM; Q9HD26; purified CAL PDZ, TMR-peptide fluorescence polarization, 1 h; AID 602252; 0.92% of 300,000 active;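 active = mean inhibition of at least 30% with at least half of replicates also reaching 30%; inconclusive = no clear call, values can overlap the other calls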;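 also: 0% = DMSO neutral control and 100% = excess unlabeled competitor peptide PRC23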
SIRT5 block: inhibitors of human sirtuin-5 desuccinylase; Purified SirT5, succinyl-peptide AMC, trypsin-coupled fluorescence; Q9NXA8; inhibition, % at 15 µM; 1.1% of 330,000 active; in the data active = inhibition above about 15%; inconclusive = no clear call, values can overlap the other calls
Target sequence (Q9NXA8 whole entry, looked up): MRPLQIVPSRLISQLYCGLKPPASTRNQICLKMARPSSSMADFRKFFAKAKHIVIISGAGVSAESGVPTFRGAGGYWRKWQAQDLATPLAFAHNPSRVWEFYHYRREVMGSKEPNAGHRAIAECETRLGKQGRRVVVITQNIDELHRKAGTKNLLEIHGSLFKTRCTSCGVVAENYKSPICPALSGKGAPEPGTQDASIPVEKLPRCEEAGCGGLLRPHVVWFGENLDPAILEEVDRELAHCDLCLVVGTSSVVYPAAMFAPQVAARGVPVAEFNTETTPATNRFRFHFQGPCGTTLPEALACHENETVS
S100A4 inh HTS: S100A4-myosin IIA interaction inhibition | P26447 | 0.14% of 360,000 active | AID 652163 | S100A4/TAMRA-MyoIIA peptide fluorescence polarization | inhibition, % at 10.7 µM;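 active = mean inhibition of at least 70% across replicates, with every replicate also reaching that level; inconclusive = mean inhibition reaches 70% but some replicates fall short; inactive = mean inhibition below 70%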
Target sequence (P26447 whole entry, looked up): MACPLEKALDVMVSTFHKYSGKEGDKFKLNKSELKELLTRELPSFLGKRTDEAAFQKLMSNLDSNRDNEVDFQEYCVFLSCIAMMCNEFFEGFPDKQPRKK
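Test system: S100A4 monomer protein; Medium: HEPES pH 7.2 with CaCl2, KCl, NaCl, DTT, Triton; Probe or stimulus: TAMRA-labelled myosin IIA heavy-chain peptide probe, 5 nM; Doses: one dose per compound; Times: polarization read 5 min after assay mix addition, stable 5–60 min; Benchmarks: neutral control DMSO, positive control TFP.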
CAL PDZ FP-2: human CAL PDZ-peptide interaction inhibition. Q9HD26. purified CAL PDZ, TMR-peptide fluorescence polarization, 1 h. inhibition, % at 20 µM. 0.02% of 330,000 active. AID 504414;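 active = highest replicate inhibition of at least 40%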;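 also: plate controls were DMSO neutral control wells for no effect and unlabeled competitor peptide control wells for full effect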
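Assay system – tagged CAL PDZ protein CerCALP, purified · Timing – 1 h at RT · Compound – single point, 20 µM · Measured by – fluorescence polarization from S- and P-plane intensities, G-factor corrected · Evaluation – inhibition from polarization loss · Probe or stimulus – TMR reporter peptide T*-PRC34 · Buffer or medium – pH 7.4 phosphate-saline buffer, reducing agent, detergent, IgG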
Starred values were filed as active, the others as inactive; ? = inconclusive; · = no result shown.

SMILES	ERAP1 HTS inh	DENV2 CPE	CAL PDZ FP-1	SIRT5 block	S100A4 inh HTS	CAL PDZ FP-2
COCCNC(=O)[C@H]1[C@H](CO)[C@H]2Cn3c(cccc3=O)[C@@H]1N2Cc1cc(F)ccc1F	1.6	39.8*	·	1.4	1.7	·
COc1ccc(/C=N/N2CCN(Cc3ccc(C)cc3)CC2)cc1Br	0.1	6.6	72.1*	-4.0	2.7	7.0
CCCNC(=O)[C@H]1[C@H](CO)[C@H]2Cn3c(cccc3=O)[C@@H]1N2Cc1cc(F)ccc1F	0.3	-7.4	·	8.0	5.0	·
Cc1ccc(S(=O)(=O)Nc2ccc3c(c2)C(=O)N([C@@H](C)CO)C[C@H](C)[C@H](CN(C)S(=O)(=O)c2ccc(F)cc2)O3)cc1	-0.7	-3.1	·	-1.2	13.5	·
Nc1ccc2ccccc2c1C(=O)c1ccccc1	-5.4	57.0*	·	·	-1.6	-0.8
COc1ccc(-c2cn(CC[C@H]3CC[C@@H](NC(=O)CCN4CCCCC4)[C@@H](CO)O3)nn2)cc1	-0.8	0.7	·	-2.7	-0.6	·
NC(=O)c1ncn([C@@H]2O[C@H](C(=O)N[C@H](Cc3c[nH]c4ccccc34)C(=O)N3CCN(CC(=O)N4CCCC4)CC3)[C@@H](O)[C@H]2O)n1	0.8	20.9*	·	-2.3	-6.9	·
CC(C)NC(=O)Nc1ccc2c(c1)C(=O)N([C@H](C)CO)C[C@H](C)[C@H](CN(C)S(=O)(=O)c1cn(C)cn1)OCCCC[C@@H](C)O2	0.7	-6.8	·	-4.3	-12.1	·
[N-]=C=C1C(=S)NC(=O)[C@H]([n+]2ccccc2)[C@H]1c1ccc(Cl)cc1	-1.3	-0.1	-2.0	33.8*	4.6	0.7
C/C=C/c1ccc([C@@H]2[C@H](CO)N(C(=O)CC3CC3)C23CN(S(C)(=O)=O)C3)cc1	-1.6	9.3	·	-3.1	-14.8	·
O=C(C1CCCC1)N1C[C@H]2[C@@H](c3ccccc31)[C@@H](CO)N2C(=O)c1ccccc1	-0.8	50.8*	·	-0.2	4.7	·
C[C@H]1CN([C@@H](C)CO)C(=O)c2cc(NC(=O)NC3CCCCC3)ccc2O[C@@H]1CN(C)C(=O)Nc1ccccc1	-2.3	-0.5	·	5.3	157.1*	·
Cc1ccc(S(=O)(=O)N(C)C[C@H]2Oc3ccc(NC(=O)Nc4c(C)noc4C)cc3C(=O)N([C@@H](C)CO)C[C@H]2C)cc1	-4.5	-7.1	·	14.0	1.1	·
O=C(C[C@H]1CC[C@H](NC(=O)C2CCOCC2)[C@@H](CO)O1)NCc1ccccc1Cl	-4.5	-5.2	·	1.1	36.8	·
C[C@H]1CN([C@@H](C)CO)C(=O)c2cccc(NS(=O)(=O)c3ccccc3)c2O[C@H]1CN(C)Cc1ccc(C(F)(F)F)cc1	0.2	78.0*	·	7.0	-2.4	·
COc1ccccc1NC(=O)N1C[C@@H]2[C@H](c3ccccc31)[C@H](CO)N2C(C)=O	2.9	-10.3	·	0.8	-1.4	·
O=C(c1cccnc1)N1CCCCN2[C@H](C1)[C@@H](c1ccc(C#Cc3ccccn3)cc1)[C@@H]2CO	-0.4	-2.2	·	0.5	2.6	·
O=C(C1CC1)N1C[C@H]2[C@@H](c3ccccc31)[C@H](CO)N2C(=O)Cc1ccccn1	-1.1	62.9*	·	0.8	6.2	·
CN(c1ccccc1)S(=O)(=O)c1cccc(NC(=O)COc2ccccc2)c1	-1.8	-7.1	-6.0	4.9	0.8	-1.6
COc1ccc(C(=O)Nc2ccccc2C(=O)Nc2ccccn2)cc1	1.2	-6.9	-5.0	-2.5	-3.3	-2.6
CN(C)C(=O)c1ccc(-c2ccc(C3[C@@H]4CN(C(=O)c5cnccn5)C[C@H]3N4)cc2)cc1 (some centres undefined)	1.5	-1.0	·	-2.8	-1.6	·
COc1ccc(N2CCN(CC(O)COc3ccc(F)cc3)CC2)cc1 (centres undefined)	-0.7	51.9*	-1.5	0.2	6.4	0.9
CC(/C=C1\SC(=S)N(c2ccc(C(=O)O)cc2)C1=O)=C\c1ccccc1	-0.2	-5.1	·	34.4*	-0.1	-0.9
COc1ccccc1-c1ccc2n(c1=O)C[C@H]1[C@H](CO)[C@@H](C(=O)N[C@H](C)c3ccccc3)[C@@H]2N1C	1.5	74.0*	·	-5.4	13.3	·
Cc1ccc(S(=O)(=O)Nc2ccc3c(c2)C(=O)N([C@H](C)CO)C[C@@H](C)[C@@H](CN(C)S(=O)(=O)c2ccc(Cl)cc2)O3)cc1	-0.4	4.3	·	3.3	-12.5	·
SMILES	ERAP1 HTS inh	DENV2 CPE	CAL PDZ FP-1	SIRT5 block	S100A4 inh HTS	CAL PDZ FP-2
Cc1ccc(S(=O)(=O)Nc2ccc3c(c2)C(=O)N([C@H](C)CO)C[C@@H](C)[C@H](CN(C)C(=O)Nc2ccc(F)cc2)OCCCC[C@H](C)O3)cc1	-3.5	3.2	·	21.4*	2.6	·
CC(C)NC(=O)Nc1ccc2c(c1)CC(=O)N([C@@H](C)CO)C[C@@H](C)[C@@H](CN(C)C(=O)NC1CCCCC1)O2	-0.9	5.8	·	17.7*	-0.8	·
COCc1[nH][nH]c(=O)c1C=Nc1ccccc1	·	·	1.0	·	·	-2.6
O=C(O)Cn1c(-c2ccccc2)nc2ccccc21	·	·	-4.4	·	·	·
O=C(CCN1C(=O)/C(=C/c2ccc3c(c2)OCO3)SC1=S)Nc1cccc(C(=O)O)c1	-3.3	-2.6	2.2	17.3*	4.7	1.2
O=C(C[C@@H]1CC[C@H]2[C@@H](COC[C@@H](O)CN2Cc2cccc(C(F)(F)F)c2)O1)NCCc1ccccc1	-4.7	25.7*	·	-0.1	4.6	·
